{
  "source": "PubChem BioAssay",
  "note": "Active and inactive are the calls of the source.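 Rule for the calls: active = duplicate-averaged activation above buffer control mean plus 5 SD of those controls; inactive = the rest.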",
  "data": [
    {"assay": "nonspecific flux increase, KCNQ1-free cells – parental CHO cells, counter-screen for KCNQ1 potentiator project (AID 493006);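 for activation: fluorescence ratio of max minus min over baseline after K+ and Tl+ depolarization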", "details": "parental CHO-K1 cells, FluxOR thallium flux, at 10 µM; active compounds read high", "in_short": "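Benchmarks – buffer and R-L3 controls · Assay system – untransfected host CHO-K1 cells with FluxOR thallium dye · Measure – fluorescence change ratio scaled 0% buffer, 100% R-L3 · Technique – kinetic thallium-flux fluorescence · Timing – overnight 37 °C plating, 90 min RT dye, 20 min compound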", "values": [
      {"smiles": "CCCc1cc2c(-c3ccccc3)cc(=O)oc2cc1OCc1ccc(C(=O)O)o1", "activation": "193% (active)"},
      {"smiles": "O=C(c1cc([N+](=O)[O-])cc([N+](=O)[O-])c1)N1CCCc2ccccc21", "outcome": "inactive"},
      {"smiles": "O=c1c2ccccc2nc(-c2cccc(Cl)c2)n1O", "activation": "358% (active)"},
      {"smiles": "CC(C)(C)NC(=O)C(=O)NNC(=O)c1cccc(F)c1", "activation": "201% (active)"},
      {"smiles": "CC1=NN(C(=O)c2csc(C(C)C)c2)C(O)(C(F)(F)F)C1", "note": "(configuration not stated)", "activation": "164% (active)"},
      {"smiles": "CCS(=O)(=O)Nc1ccc(C(=O)CC2(O)C(=O)Nc3ccccc32)cc1", "note": "(configuration not stated)", "outcome": "inactive"},
      {"smiles": "Cc1onc(-c2ccccc2)c1C(=O)N1CCN(S(=O)(=O)c2ccc(OC(F)(F)F)cc2)CC1", "outcome": "inactive"},
      {"smiles": "CCNC(=S)/N=C(\\N)Nc1nc(C)c2cc(C)ccc2n1", "outcome": "inactive"},
      {"smiles": "O=C(O)c1ccc2c(c1)C(=O)N(Cc1ccccc1)C2=O", "outcome": "inactive"},
      {"smiles": "Cc1cc(C(c2cc(C)c(N)c(C)c2)c2ccco2)cc(C)c1N", "activation": "189% (active)"},
      {"smiles": "O=C(/C=C/c1ccccc1)C1C(=O)c2ccccc2C1=O", "outcome": "inactive"},
      {"smiles": "Cc1cccc(-n2c(=S)[nH]c3sc4c(c3c2=O)CCc2ccccc2-4)c1", "activation": "240% (active)"},
      {"smiles": "CCC1Oc2ccc(C)cc2N(CC(=O)N(Cc2ccc(C)o2)C2CC(C)(C)NC(C)(C)C2)C1=O", "note": "(configuration not stated)", "activation": "152% (active)"},
      {"smiles": "COc1ccccc1C(=O)Nc1ccnn1C1CCN(CCCC2CCCC2)CC1", "outcome": "inactive"},
      {"smiles": "O=C(NNC(=S)NC(=O)c1ccco1)c1ccc(F)cc1", "activation": "198% (active)"},
      {"smiles": "CC(C)(C)NC(=O)C(=O)NNC(=O)c1ccc(C(C)(C)C)cc1", "activation": "341% (active)"},
      {"smiles": "O=C(NC(=S)N1CCN(c2nc(-c3ccccc3)cs2)CC1)c1cncc(Br)c1", "activation": "384% (active)"}
    ]}
  ]
}
